Measured values published in publication PMC11621760 (Proceedings of the National Academy of Sciences of the …, 2024).

How the values were obtained:
GFP-AR [1] = target: T1, GFP-AR (Homo sapiens, UniProt P10275); format: cell-based; conditions: murine 3108 cells expressing GFP-AR
T1 sequence (P10275 1-920): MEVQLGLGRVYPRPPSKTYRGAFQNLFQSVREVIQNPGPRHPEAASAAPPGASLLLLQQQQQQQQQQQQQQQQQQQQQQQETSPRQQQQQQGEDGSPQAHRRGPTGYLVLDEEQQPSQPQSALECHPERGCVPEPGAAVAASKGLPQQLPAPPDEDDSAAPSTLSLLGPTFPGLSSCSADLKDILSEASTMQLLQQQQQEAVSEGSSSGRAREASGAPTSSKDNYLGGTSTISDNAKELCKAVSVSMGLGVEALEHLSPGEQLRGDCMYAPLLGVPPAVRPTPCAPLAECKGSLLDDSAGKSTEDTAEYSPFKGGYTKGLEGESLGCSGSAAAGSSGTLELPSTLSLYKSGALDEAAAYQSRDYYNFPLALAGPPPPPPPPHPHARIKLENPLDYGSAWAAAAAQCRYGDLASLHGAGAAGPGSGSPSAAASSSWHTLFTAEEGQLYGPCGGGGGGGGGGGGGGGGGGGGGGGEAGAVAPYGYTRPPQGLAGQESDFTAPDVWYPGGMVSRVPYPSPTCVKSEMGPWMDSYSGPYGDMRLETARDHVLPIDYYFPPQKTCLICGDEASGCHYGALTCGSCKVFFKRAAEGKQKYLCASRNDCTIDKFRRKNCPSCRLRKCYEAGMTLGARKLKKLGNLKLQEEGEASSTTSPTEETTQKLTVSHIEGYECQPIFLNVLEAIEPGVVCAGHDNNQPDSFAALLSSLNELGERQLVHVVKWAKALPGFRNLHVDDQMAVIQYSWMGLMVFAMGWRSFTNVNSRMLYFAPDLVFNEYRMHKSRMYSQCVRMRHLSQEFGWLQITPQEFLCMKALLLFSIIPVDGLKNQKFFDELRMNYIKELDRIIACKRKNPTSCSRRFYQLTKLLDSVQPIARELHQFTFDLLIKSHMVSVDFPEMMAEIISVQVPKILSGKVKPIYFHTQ

[2] = system: H3K27ac and AR 3D chromatin contacts; assay: AQuA-HiChIP; format: cell-based, human; conditions: 24 h at 20 µM, LNCaP-AR
Outline: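 LNCaP-AR cells grown in DMEM, 10% FBS, penicillin-streptomycin-glutamine, 37 °C, 5% CO2. MNase-based HiChIP for AR and H3K27ac with medium-salt washes and mouse chromatin spike-in for absolute quantification (AQuA). Paired-end sequencing to at least 200 million reads. Loops were filtered by distance, minimum AQuA-CPM and connection number, merged into clusters, and ranked by summed short- and long-range contacts.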

[3] = target: T2, progesterone receptor (PR) (Homo sapiens, UniProt P06401); assay: Radioligand binding assay, progesterone receptor
T2 sequence (P06401 1-933): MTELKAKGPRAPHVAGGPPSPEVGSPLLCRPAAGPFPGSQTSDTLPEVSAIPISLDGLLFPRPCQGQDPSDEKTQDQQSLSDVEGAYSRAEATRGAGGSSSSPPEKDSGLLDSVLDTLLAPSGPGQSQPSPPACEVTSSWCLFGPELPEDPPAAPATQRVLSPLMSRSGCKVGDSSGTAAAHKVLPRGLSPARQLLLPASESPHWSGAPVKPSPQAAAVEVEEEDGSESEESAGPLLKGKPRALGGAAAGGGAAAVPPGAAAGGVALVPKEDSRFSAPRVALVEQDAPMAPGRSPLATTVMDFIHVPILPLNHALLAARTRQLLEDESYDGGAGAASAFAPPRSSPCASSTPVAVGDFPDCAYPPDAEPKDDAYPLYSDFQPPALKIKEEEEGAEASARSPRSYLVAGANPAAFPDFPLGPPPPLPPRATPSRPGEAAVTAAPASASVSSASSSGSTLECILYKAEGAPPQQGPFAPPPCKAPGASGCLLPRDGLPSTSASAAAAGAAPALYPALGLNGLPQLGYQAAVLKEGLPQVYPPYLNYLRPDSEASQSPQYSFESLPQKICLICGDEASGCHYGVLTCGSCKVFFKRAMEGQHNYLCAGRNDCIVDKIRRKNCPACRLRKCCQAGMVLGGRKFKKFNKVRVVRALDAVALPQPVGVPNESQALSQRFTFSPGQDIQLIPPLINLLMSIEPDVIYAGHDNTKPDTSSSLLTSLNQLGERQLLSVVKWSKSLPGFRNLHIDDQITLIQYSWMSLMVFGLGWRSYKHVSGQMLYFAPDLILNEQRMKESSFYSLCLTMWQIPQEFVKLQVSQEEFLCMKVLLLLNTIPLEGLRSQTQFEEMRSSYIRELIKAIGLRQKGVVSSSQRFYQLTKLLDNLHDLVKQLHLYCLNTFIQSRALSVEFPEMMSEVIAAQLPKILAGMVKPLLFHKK
Outline: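 Eurofins Panlabs radioligand binding with steroid hormone receptors and their respective ligands. Buffer: 50 mM Tris-HCl, 0.8 M NaCl, 10% glycerol, 2 mM dithiothreitol, 0.1% BSA, 2% EtOH, pH 7.4. Receptor-ligand incubation, then 15 min with hydroxyapatite slurry. Samples filtered, filters washed three times and counted for specifically bound ligand. Log concentration series gave Ki and IC50.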

[4] = Parallel Artificial Membrane Permeability Assay; format: in vitro ADME; conditions: pH 6.5
GFP-AR [5] = target: T1, GFP-AR; assay: GFP-AR construct nuclear translocation in human cell lines; format: cell-based; conditions: CSS
[6] = Solubility / precipitation in solvents; format: physicochemical
22Rv1 cells = assay: Cell growth; format: cell-based, human
[7] = Microsome metabolic assay; format: in vitro ADME; conditions: in comparison to control compounds
hAR = target: T3, hAR (Homo sapiens, UniProt P10275); conditions: radioligand binding
T3 sequence (P10275 669-920 limits assumed): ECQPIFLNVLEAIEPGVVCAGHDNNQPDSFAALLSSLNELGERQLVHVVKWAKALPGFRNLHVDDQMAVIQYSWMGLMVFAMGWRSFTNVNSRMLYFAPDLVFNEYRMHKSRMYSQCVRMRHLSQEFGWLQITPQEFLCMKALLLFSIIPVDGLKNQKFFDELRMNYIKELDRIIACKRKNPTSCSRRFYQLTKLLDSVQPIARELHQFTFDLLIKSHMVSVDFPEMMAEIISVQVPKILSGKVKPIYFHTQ

AR [8] = target: T4, AR (Homo sapiens, UniProt P10275); format: cell-based; conditions: VCaP, CSS and 10 nM R1881
T4 sequence (P10275 1-920): T1 sequence (P10275 1-920)

LNCaP-AR cells = assay: Cell growth; format: cell-based, human
LAPC4 xenograft = LAPC4 xenograft growth in vivo; set-up: species or system mice; conditions: 20 mg/kg via oral gavage, 42 days
[9] = once peak concentration is reached; cited from earlier work
AR [10] = target: T4, AR; assay: AR transcriptional assays of the triazole series; format: cell-based; conditions: SI Fig. S1B/C

SMILES: CC1(C)C(=O)N(c2ccc(C#N)c(C(F)(F)F)c2)C(=S)N1Cc1ccc(-c2c[nH]nn2)cc1 [BG-15a]
- AR translocation to the nucleus (nuclear to cytoplasmic ratio, dose response) (GFP-AR [1]): induced nuclear translocation at doses 100 nM to 10 µM
- H3K27ac long-range contacts at AR loops [2]: decreased long-range acetylation contacts at AR loops
- binding affinity to the PR (in words) [3]: nanomolar range binding affinity
- drug recovery and cell permeability (PAMPA) [4]: performed similarly to each other and enzalutamide
- AR nuclear translocation (GFP-AR construct) (GFP-AR [5]): consistently stimulated AR nuclear translocation
- solubility (in words) [6]: limited
- growth inhibition compared to enzalutamide (22Rv1 cells): more efficacious in inhibiting growth compared to enzalutamide
- microsomal half-life (in words) [7]: notably high half-life
- AR binding affinity (in words) (hAR): strong AR binding affinity
- AR transcriptional activity (luciferase) (AR [8]): dose-dependent decrease of AR activity
- growth inhibition compared to enzalutamide (LNCaP-AR cells): more efficacious in inhibiting growth compared to enzalutamide
- tumor growth (LAPC4 xenograft): inhibition of tumor growth

SMILES: CNC(=O)c1ccc(N2C(=S)N(c3ccc(C#N)c(C(F)(F)F)c3)C(=O)C2(C)C)cc1F [Enzalutamide, enzalutamide]
- half-life in patients [9]: around 5 days

SMILES: CC(O)(CS(=O)(=O)c1ccc(F)cc1)C(=O)Nc1ccc(C#N)c(C(F)(F)F)c1 (stereo not drawn) [bicalutamide]
- H3K27ac long-range contacts at AR loops [2]: decreased long-range acetylation contacts at AR loops

SMILES: Cn1cc(-c2ccc(CN3C(=S)N(c4ccc(C#N)c(C(F)(F)F)c4)C(=O)C3(C)C)cc2)nn1 [15b]
- anti-AR transcriptional activity (in words) (AR [10]): dramatic loss in activity
